Measurements as given in PubChem BioAssay.
Unmarked numbers belong to inactive results.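 Rule for the calls, unless noted: active = viability at or below 10% of carrier control in both of two separate runs; inconclusive = viability at or below 10% in only one of the two runs; inactive = the rest.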

Assay: reduced viability of SK-BR-3 breast cancer cells – cell-based, 24 h, human, pilot screen (AID 572);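 note: compound exposure lasted between 18 and 24 h rather than exactly 24 h; 100% = carrier-treated control wells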
Conditions: SK-BR-3 viability, CellTiter-Glo luminescence, at 10 µM, hits give low values

Row | SMILES | viability [%]
1 | CCOc1ccc2nc(SCC(=O)Nc3ncccn3)[nH]c2c1 | 92
2 | O=C(NCc1ccccn1)c1cc(-n2cnnc2)ccc1Cl | 86
3 | OCC(O)CN1CCN(c2ccccc2)CC1 (stereo not given) | 119
4 | CCCc1cc(=O)[nH]c(Nc2ccc(OC)c(Cl)c2)n1 | 115
5 | O=C(O)c1ccc(CSc2ncn[nH]2)cc1 | 107
6 | O=C(NCc1ccc2c(c1)OCO2)C1CCC(CNS(=O)(=O)c2ccccc2)CC1 (stereo not given) | 92
7 | NC(CO)C(=O)NNCc1ccc(O)c(O)c1O (stereo not given) | 97
8 | CCCCCc1nnc(NC(=O)Cc2cccs2)s1 | 74
9 | O=C(NCCN1CCOCC1)c1ccc(CS(=O)(=O)Cc2ccccc2F)o1 | 59
10 | CC1(C2(O)CC(c3ccccc3)ON2)CCCCC1 (stereo not given) | 108
11 | CCOC(=O)N1CCC(n2c(=S)[nH]c3cc(OC)c(OC)cc3c2=O)CC1 | 114
12 | O=S(=O)(NCc1cn2ccccc2n1)c1cc(F)ccc1F | 107
13 | O=C(CCNNC(=O)c1ccncc1)NCc1ccccc1 | 72
14 | CC(OC(=O)c1ccco1)C(=O)NCc1cccs1 (stereo not given) | 119
15 | C(=N/n1c2ccccc2c2ccccc21)/c1ccco1 | 81
16 | CCCCC[C@H](O)/C=C/C1=C(CCCCCCC(=O)O)C(=O)CC1 | 109
17 | CCOC(=O)C1CCN(C(=O)COc2ccc(S(=O)(=O)NC(C)C)cc2Cl)CC1 | 99.5
18 | Nn1c(SCC(=O)NC2CCCCC2)nnc1-c1ccc(Cl)cc1 | 89
19 | Cc1nnc(C)c2c(C)n(Cc3ccc4c(c3)OCO4)c(C)c12 | 76
20 | CCOC(=O)c1cc(-c2ccccc2)sc1N | 129

Row | SMILES | viability [%]
21 | O=C(Nc1nc(-c2cccs2)cs1)c1cccc(S(=O)(=O)N2CCCCC2)c1 | 194
22 | c1cc2c(cc1Cn1cnnn1)OCO2 | 96
23 | Cc1cc(C)cc(NC(=O)CN(C)S(=O)(=O)c2cnc[nH]2)c1 | 113
24 | CC(=O)[C@@]1(O)CC[C@H]2[C@@H]3C[C@H](C)C4=CC(=O)C=C[C@]4(C)[C@@]3(F)[C@@H](O)C[C@@]21C | 100
25 | O=S(=O)(Nn1cnnc1)c1ccccc1Cl | 84
26 | CNC(=O)NCCN1CCCC1=O | 110
27 | CC(=O)c1ccccc1NS(=O)(=O)c1c(C)nn(-c2ccccc2)c1C | 99
28 | Cc1onc(-c2c(F)cccc2Cl)c1C(=O)Nc1nc2c(s1)CCCC2 | 109
29 | Cc1nc2ccc(S(=O)(=O)NCC(=O)N3CCCCC3)cc2s1 | 116
30 | CCN1CCN(C(=O)N[C@@H](C(=O)N[C@@H]2C(=O)N3[C@@H]2SC(C)(C)[C@@H]3C(=O)O)c2ccccc2)C(=O)C1=O | 96
31 | COc1ccc2cnn(-c3ccccc3C)c(=O)c2c1OC | 88
32 | Cc1ccc(S(=O)(=O)N2CCN(C(=O)CSc3nc4ccccc4c(=O)[nH]3)CC2)c(C)c1 | 99
33 | C=CCN1C(=O)CS/C1=N/c1nccs1 | 65
34 | CCCC(=O)Nc1ccc(C(=O)O)cc1NC(=O)CCC | 77
35 | CCCC(=O)Nc1cnc(NC(=O)c2cccc(F)c2)cc1C | 86
36 | Cc1cc(C)n2nc(SCC(=O)N(C)Cc3ccccc3)nc2n1 | 109
37 | CCc1[nH]nc2c1C1(CCN(C(=O)OCc3ccccc3)CC1)C(C#N)=C(N)O2 | 112
38 | CCOc1ccc(N2CC(C(=O)NCCc3ccc(OC)c(OC)c3)CC2=O)cc1 (stereo not given) | 108
39 | O=C(COC(=O)CCC1CCCC1)Nc1ccc(Cl)cn1 | 107
40 | c1ccc(-c2oc3ncnc(NCCN4CCOCC4)c3c2-c2ccccc2)cc1 | 90

Assay: HUVEC growth inhibition – cell-based, human, primary screen (AID 575;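 active = viability at or below 30% in both replicate assays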;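 note: 100% = median of untreated cell wells with 0.1% DMSO on each plate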)
Conditions: HUVEC proliferation, CellTiter-Glo luminescence, 72 h; at 10 µM; hits give low values
Outline: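 System: primary human umbilical vein endothelial cells; Quantity: 1250 endothelial cells in each well; Buffer or medium: supplemented EBM, 2% fetal bovine serum; Doses: one dose, 10 µM final, 0.1% DMSO; Incubation: 72 h compound incubation; Technique: ATP-based CellTiter-Glo luminescent read; Evaluation: percent of median DMSO-control luminescence; Controls: vehicle and MePR control wells.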

Row | SMILES | viability [%]
41 | CCOc1ccc2nc(SCC(=O)Nc3ncccn3)[nH]c2c1 | 97.4
42 | O=C(NCc1ccccn1)c1cc(-n2cnnc2)ccc1Cl | 88.6
43 | OCC(O)CN1CCN(c2ccccc2)CC1 (stereo not given) | 100
44 | CCCc1cc(=O)[nH]c(Nc2ccc(OC)c(Cl)c2)n1 | 76.1
45 | O=C(O)c1ccc(CSc2ncn[nH]2)cc1 | 105
46 | O=C(NCc1ccc2c(c1)OCO2)C1CCC(CNS(=O)(=O)c2ccccc2)CC1 (stereo not given) | 78.9
47 | NC(CO)C(=O)NNCc1ccc(O)c(O)c1O (stereo not given) | 82.9
48 | CCCCCc1nnc(NC(=O)Cc2cccs2)s1 | 110
49 | O=C(NCCN1CCOCC1)c1ccc(CS(=O)(=O)Cc2ccccc2F)o1 | 102
50 | CC1(C2(O)CC(c3ccccc3)ON2)CCCCC1 (stereo not given) | 95
51 | CCOC(=O)N1CCC(n2c(=S)[nH]c3cc(OC)c(OC)cc3c2=O)CC1 | 59.5
52 | O=S(=O)(NCc1cn2ccccc2n1)c1cc(F)ccc1F | 89.9
53 | O=C(CCNNC(=O)c1ccncc1)NCc1ccccc1 | 84.7
54 | CC(OC(=O)c1ccco1)C(=O)NCc1cccs1 (stereo not given) | 90.3
55 | C(=N/n1c2ccccc2c2ccccc21)/c1ccco1 | 77.9
56 | CCCCC[C@H](O)/C=C/C1=C(CCCCCCC(=O)O)C(=O)CC1 | 75.2
57 | CCOC(=O)C1CCN(C(=O)COc2ccc(S(=O)(=O)NC(C)C)cc2Cl)CC1 | 100
58 | Nn1c(SCC(=O)NC2CCCCC2)nnc1-c1ccc(Cl)cc1 | 104
59 | Cc1nnc(C)c2c(C)n(Cc3ccc4c(c3)OCO4)c(C)c12 | 91
60 | CCOC(=O)c1cc(-c2ccccc2)sc1N | 71.1

Row | SMILES | viability [%]
61 | O=C(Nc1nc(-c2cccs2)cs1)c1cccc(S(=O)(=O)N2CCCCC2)c1 | 67.2
62 | c1cc2c(cc1Cn1cnnn1)OCO2 | 96.9
63 | Cc1cc(C)cc(NC(=O)CN(C)S(=O)(=O)c2cnc[nH]2)c1 | 104
64 | CC(=O)[C@@]1(O)CC[C@H]2[C@@H]3C[C@H](C)C4=CC(=O)C=C[C@]4(C)[C@@]3(F)[C@@H](O)C[C@@]21C | 92.3
65 | O=S(=O)(Nn1cnnc1)c1ccccc1Cl | 109
66 | CNC(=O)NCCN1CCCC1=O | 112
67 | CC(=O)c1ccccc1NS(=O)(=O)c1c(C)nn(-c2ccccc2)c1C | 77.6
68 | Cc1onc(-c2c(F)cccc2Cl)c1C(=O)Nc1nc2c(s1)CCCC2 | 92.7
69 | Cc1nc2ccc(S(=O)(=O)NCC(=O)N3CCCCC3)cc2s1 | 100
70 | CCN1CCN(C(=O)N[C@@H](C(=O)N[C@@H]2C(=O)N3[C@@H]2SC(C)(C)[C@@H]3C(=O)O)c2ccccc2)C(=O)C1=O | 84.1
71 | COc1ccc2cnn(-c3ccccc3C)c(=O)c2c1OC | 85.5
72 | Cc1ccc(S(=O)(=O)N2CCN(C(=O)CSc3nc4ccccc4c(=O)[nH]3)CC2)c(C)c1 | 77.4
73 | C=CCN1C(=O)CS/C1=N/c1nccs1 | 96.5
74 | CCCC(=O)Nc1ccc(C(=O)O)cc1NC(=O)CCC | 97.3
75 | CCCC(=O)Nc1cnc(NC(=O)c2cccc(F)c2)cc1C | 90.3
76 | Cc1cc(C)n2nc(SCC(=O)N(C)Cc3ccccc3)nc2n1 | 107
77 | CCc1[nH]nc2c1C1(CCN(C(=O)OCc3ccccc3)CC1)C(C#N)=C(N)O2 | 85.6
78 | CCOc1ccc(N2CC(C(=O)NCCc3ccc(OC)c(OC)c3)CC2=O)cc1 (stereo not given) | 97.6
79 | O=C(COC(=O)CCC1CCCC1)Nc1ccc(Cl)cn1 | 101
80 | c1ccc(-c2oc3ncnc(NCCN4CCOCC4)c3c2-c2ccccc2)cc1 | 58.8
